Data reported in paper PMC4791037 (Environmental science & technology, 2015).

Key:
[1] = test system: genomic DNA damage in Chinese hamster ovary (CHO) cell line AS52, clone 11-4-8; assay: Single cell gel electrophoresis; format: cell-based; conditions: CHO cells, 4 h; for GTI (±SE), genotoxicity index: mean bootstrap value, calculated as (50%TDNA)^−1(10^3)
Method in brief: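 CHO AS52 clone 11-4-8 cells (Ham's F12, 5% FBS, 37 °C, 5% CO2) exposed to test compound, then run in microplate comet assay. %Tail DNA scored only over concentrations with viability >70%. Microgel means were averaged per concentration and tested by one-way ANOVA with Holm-Sidak versus control (P ≤ 0.05). 50% Tail DNA concentration came from regression. Bootstrap replicates gave GTI values (1/M).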

[2] = test system: Chinese hamster ovary (CHO) cell line AS52, clone 11-4-8; assay: CHO cell chronic cytotoxicity assay; format: cell-based; conditions: mean bootstrap value, calculated as (LC50)^−1(10^3); CHO cells, 72 h
[3] = CHO cell chronic cytotoxicity assay; format: cell-based, Chinese hamster; conditions: Chinese hamster, CHO cells, line AS52, clone 11-4-8

| Structure (SMILES) | GTI (±SE), genotoxicity index [1] | CTI (±SE), cytotoxicity index [2] | CC50 at 72 h [3] | genotoxicity (result in words) ([1]; SCGE assay) |
| --- | --- | --- | --- | --- |
| O=CCBr [BAL, bromoacetaldehyde] | 2.68 ± 0.11 M⁻¹ | 64.6 ± 3.5 M⁻¹ |  |  |
| O=CC(Cl)Br (stereo not shown) [BCAL, bromochloroacetaldehyde] | 1.61 ± 0.21 M⁻¹ | 207.4 ± 11.0 M⁻¹ |  |  |
| O=CC(Cl)(Cl)Br [BDCAL, bromodichloroacetaldehyde] | 2.24 ± 0.05 M⁻¹ | 51.1 ± 4.3 M⁻¹ |  |  |
| O=CC(Br)Br [DBAL, dibromoacetaldehyde] | 9.11 ± 0.60 M⁻¹ | 207.5 ± 2.1 M⁻¹ |  |  |
| O=CC(Cl)(Br)Br [DBCAL, dibromochloroacetaldehyde] | 6.99 ± 0.28 M⁻¹ | 200.2 ± 1.4 M⁻¹ |  |  |
| O=CC(Cl)Cl [DCAL, dichloroacetaldehyde] | 1.26 ± 0.03 M⁻¹ | 35.7 ± 0.8 M⁻¹ |  |  |
| O=CCI [IAL, iodoacetaldehyde] | 0.96 ± 0.03 M⁻¹ | 170.4 ± 7.3 M⁻¹ |  |  |
| O=CC(Br)(Br)Br [TBAL, tribromoacetaldehyde] | 3.00 ± 0.03 M⁻¹ | 279.8 ± 4.8 M⁻¹ | 3.58 µM |  |
| O=CC(Cl)(Cl)Cl [TCAL, trichloroacetaldehyde] |  | 0.94 ± 0.03 M⁻¹ |  | not genotoxic |
